Experiments:
SK-MEL-3 xenografts = assay: Tissue distribution in mice bearing SK-MEL-3 xenografts; format: in vivo, NCr^nu/nu mice; settings: SK-MEL-3 xenograft mice; for Tissue distribution: Blood: tail vein
Method in brief: (§1)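 Male athymic NCr nu/nu mice received 0.25 mL of cells (8 × 10⁶/mL in 1:1 D-PBS-glucose-pyruvate/Matrigel) into the right hind flank. Tumours were used at 100–500 mm³ (~21 days). Tail-vein bolus of ~74 KBq tracer in 0.05 mL; n = 5 per time point. Mice were killed by CO₂ at 1, 4 and 24 h. Organs and tumour were weighed wet and gamma-counted; results are %ID/g, mean ± SD.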

[1] = Pharmacokinetics and gamma camera imaging in cynomolgus monkeys; format: in vivo
Method in brief: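 Four cynomolgus monkeys (2 female, 2 male), Telazol-anaesthetised, received 185 MBq radiotracer iv without thyroid blockade. Serial anterior/posterior gamma-camera imaging was performed. Blood was drawn at 5, 30, 60, 120 and 360 min and at 24, 48 and 72 h. Urine was pooled over 0–6, 6–24, 24–48 and 48–72 h. Analysis was non-compartmental, with CL = dose/AUC and Vss = MRT × CL.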

A375 xenografts = assay: Tissue distribution in mice bearing A375 xenografts; format: in vivo, NCr^nu/nu mice; settings: A375 xenograft mice; for Tissue distribution: Blood: tail vein
Method in brief: as §1

[2] = both, cynomolgus monkey, blood, iv, 185 MBq

CCN(CC)CCNC(=O)c1cc(I)c(NC(=O)c2ccc(F)cc2)cc1OC [[^131I]MIP-1145, N-(2-diethylamino-ethyl)-4-(4-fluoro-benzamido)-5-iodo-2-methoxy-benzamide]
Tumor:blood ratio (SK-MEL-3 xenografts; 4 hours post-injection): 25.2
Tissue distribution: Blood (SK-MEL-3 xenografts; 4 hours post-injection): 0.35 ± 0.04 %ID/g
Tissue distribution: Adipose (SK-MEL-3 xenografts; 24 hours): 0.09 ± 0.05 %ID/g
Tissue distribution: Bone (SK-MEL-3 xenografts; 24 hours): 0.09 ± 0.08 %ID/g
Tissue distribution: Brain (SK-MEL-3 xenografts; 24 hours): 0.01 ± 0.01 %ID/g
Tissue distribution: Heart (SK-MEL-3 xenografts; 24 hours): 0.04 ± 0.03 %ID/g
Tissue distribution: Kidneys (SK-MEL-3 xenografts; 24 hours): 0.51 ± 0.18 %ID/g
Tissue distribution: Large Intestine (SK-MEL-3 xenografts; 24 hours): 2.24 ± 0.67 %ID/g
Tissue distribution: Liver (SK-MEL-3 xenografts; 24 hours): 0.50 ± 0.07 %ID/g
Tissue distribution: Lungs (SK-MEL-3 xenografts; 24 hours): 0.29 ± 0.08 %ID/g
Tissue distribution: Skeletal Muscle (SK-MEL-3 xenografts; 24 hours): 0.03 ± 0.02 %ID/g
Tissue distribution: Small Intestine (SK-MEL-3 xenografts; 24 hours): 1.03 ± 0.24 %ID/g
Tissue distribution: Spleen (SK-MEL-3 xenografts; 24 hours): 0.12 ± 0.03 %ID/g
Tissue distribution: Stomach (SK-MEL-3 xenografts; 24 hours): 1.41 ± 0.53 %ID/g
Tissue distribution: Testes (SK-MEL-3 xenografts; 24 hours): 0.22 ± 0.02 %ID/g
Tissue distribution: Tumor (SK-MEL-3 xenografts; 24 hours): 5.91 ± 3.94 %ID/g
Tumor:blood ratio (SK-MEL-3 xenografts; 24 hours post-injection): 197
Tissue distribution: Blood (SK-MEL-3 xenografts; 24 hours post-injection): 0.03 ± 0.00 %ID/g
MRT [1, 2]: 47 ± 5 h
Vd [1, 2]: 19 ± 3 L
clearance [1, 2]: 6.67 mL/min
Injected dose recovered in the urine ([1]; cynomolgus monkeys, by 72 hours post-injection): 28%
Tissue distribution: Adipose (A375 xenografts; 1 hour): 1.56 ± 0.23 %ID/g
Tissue distribution: Bone (A375 xenografts; 1 hour): 1.34 ± 0.12 %ID/g
Tissue distribution: Brain (A375 xenografts; 1 hour): 0.60 ± 0.17 %ID/g
Tissue distribution: Heart (A375 xenografts; 1 hour): 1.96 ± 0.33 %ID/g
Tissue distribution: Kidneys (A375 xenografts; 1 hour): 14.26 ± 2.73 %ID/g
Tissue distribution: Large Intestine (A375 xenografts; 1 hour): 2.69 ± 0.49 %ID/g
Tissue distribution: Liver (A375 xenografts; 1 hour): 6.79 ± 1.33 %ID/g
Tissue distribution: Lungs (A375 xenografts; 1 hour): 9.81 ± 0.88 %ID/g
Tissue distribution: Skeletal Muscle (A375 xenografts; 1 hour): 1.03 ± 0.09 %ID/g
Tissue distribution: Small Intestine (A375 xenografts; 1 hour): 9.19 ± 3.32 %ID/g
Tissue distribution: Spleen (A375 xenografts; 1 hour): 4.54 ± 1.34 %ID/g
Tissue distribution: Stomach (A375 xenografts; 1 hour): 6.22 ± 2.34 %ID/g
Tissue distribution: Testes (A375 xenografts; 1 hour): 1.58 ± 0.22 %ID/g
Tissue distribution: Tumor (A375 xenografts; 1 hour): 2.38 ± 0.75 %ID/g
Tissue distribution: Blood (A375 xenografts; 1 hour post-injection): 0.46 ± 0.05 %ID/g
Tissue distribution: Adipose (A375 xenografts; 4 hours): 1.10 ± 0.46 %ID/g
Tissue distribution: Bone (A375 xenografts; 4 hours): 0.74 ± 0.07 %ID/g
Tissue distribution: Brain (A375 xenografts; 4 hours): 0.16 ± 0.01 %ID/g
Tissue distribution: Heart (A375 xenografts; 4 hours): 1.04 ± 0.06 %ID/g
Tissue distribution: Kidneys (A375 xenografts; 4 hours): 8.53 ± 1.20 %ID/g
Tissue distribution: Large Intestine (A375 xenografts; 4 hours): 13.81 ± 5.14 %ID/g
Tissue distribution: Liver (A375 xenografts; 4 hours): 4.30 ± 0.45 %ID/g
Tissue distribution: Lungs (A375 xenografts; 4 hours): 7.24 ± 1.31 %ID/g
Tissue distribution: Skeletal Muscle (A375 xenografts; 4 hours): 0.58 ± 0.12 %ID/g
Tissue distribution: Small Intestine (A375 xenografts; 4 hours): 12.44 ± 2.02 %ID/g
Tissue distribution: Spleen (A375 xenografts; 4 hours): 2.57 ± 0.51 %ID/g
Tissue distribution: Stomach (A375 xenografts; 4 hours): 4.57 ± 1.77 %ID/g
Tissue distribution: Testes (A375 xenografts; 4 hours): 0.90 ± 0.13 %ID/g
Tissue distribution: Tumor (A375 xenografts; 4 hours): 1.19 ± 0.07 %ID/g
Tissue distribution: Blood (A375 xenografts; 4 hours post-injection): 0.26 ± 0.04 %ID/g
Tissue distribution: Adipose (A375 xenografts; 24 hours): 0.13 ± 0.12 %ID/g
Tissue distribution: Bone (A375 xenografts; 24 hours): 0.03 ± 0.02 %ID/g
Tissue distribution: Brain (A375 xenografts; 24 hours): 0.01 ± 0.00 %ID/g
Tissue distribution: Heart (A375 xenografts; 24 hours): 0.02 ± 0.02 %ID/g
Tissue distribution: Kidneys (A375 xenografts; 24 hours): 0.21 ± 0.08 %ID/g
Tissue distribution: Large Intestine (A375 xenografts; 24 hours): 1.35 ± 0.36 %ID/g
Tissue distribution: Liver (A375 xenografts; 24 hours): 0.32 ± 0.06 %ID/g
Tissue distribution: Lungs (A375 xenografts; 24 hours): 0.37 ± 0.15 %ID/g
Tissue distribution: Skeletal Muscle (A375 xenografts; 24 hours): 0.02 ± 0.01 %ID/g
Tissue distribution: Small Intestine (A375 xenografts; 24 hours): 0.59 ± 0.24 %ID/g
Tissue distribution: Spleen (A375 xenografts; 24 hours): 0.15 ± 0.20 %ID/g
Tissue distribution: Stomach (A375 xenografts; 24 hours): 0.67 ± 0.27 %ID/g
Tissue distribution: Testes (A375 xenografts; 24 hours): 0.16 ± 0.05 %ID/g
Tissue distribution: Tumor (A375 xenografts; 24 hours): 0.04 ± 0.02 %ID/g
Tissue distribution: Blood (A375 xenografts; 24 hours post-injection): 0.04 ± 0.02 %ID/g

Source: publication PMC2871064 (Cancer research, 2010)
